Experimental data: publication PMC3911823 (The FEBS journal, 2011)
Where a chain is given by its changes, count along the chain named. “Also recorded” adds a separate entry of the source. Each block holds one molecule with its values, some of them ahead of it.

Key:
P450 2B4 H172A [1] = molecular target: T1, P450 2B4 H172A (Oryctolagus cuniculus, UniProt P00178, H172A); test: Inhibition of 7-EFC O-deethylation by imidazole inhibitors; format: biochemical, rabbit (Oryctolagus cuniculus)
T1 sequence (P00178 with tags, fused parts or gaps H172A limits assumed): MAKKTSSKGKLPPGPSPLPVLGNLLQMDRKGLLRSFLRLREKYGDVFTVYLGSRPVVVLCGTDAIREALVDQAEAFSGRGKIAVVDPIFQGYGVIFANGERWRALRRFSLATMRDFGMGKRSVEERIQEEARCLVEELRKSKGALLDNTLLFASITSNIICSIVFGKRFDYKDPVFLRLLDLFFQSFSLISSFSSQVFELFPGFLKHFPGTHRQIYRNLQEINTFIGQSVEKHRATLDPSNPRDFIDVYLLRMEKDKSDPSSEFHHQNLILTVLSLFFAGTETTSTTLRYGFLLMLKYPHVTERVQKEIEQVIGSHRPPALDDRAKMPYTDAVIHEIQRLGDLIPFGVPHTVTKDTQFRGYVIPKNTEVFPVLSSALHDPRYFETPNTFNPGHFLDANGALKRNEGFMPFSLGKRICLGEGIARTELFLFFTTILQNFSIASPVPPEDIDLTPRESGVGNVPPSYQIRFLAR

P450 2B4 L437A [2] = molecular target: T2, P450 2B4 L437A (Oryctolagus cuniculus, UniProt P00178, L437A); test: as above; format: biochemical, rabbit (Oryctolagus cuniculus)
T2 sequence (P00178 with tags, fused parts or gaps L437A limits assumed): T1 sequence (P00178 with tags, fused parts or gaps H172A limits assumed) with A153H, L418A

P450 2B4 E474D [3] = molecular target: T3, P450 2B4 E474D (Oryctolagus cuniculus, UniProt P00178, E474D); test: as above; format: biochemical, rabbit (Oryctolagus cuniculus)
T3 sequence (P00178 with tags, fused parts or gaps E474D limits assumed): T1 sequence (P00178 with tags, fused parts or gaps H172A limits assumed) with A153H, E455D

P450 2B4 L437A [4] = molecular target: T2, P450 2B4 L437A; test: Spectral binding titration of imidazole ligands; parameters: species or system rabbit (Oryctolagus cuniculus); conditions: 2B4 L437A versus wild type
Method in brief: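 Protein was the His-tagged 2B4dH construct (single mutants or wild type), expressed in TOPP3 cells and Ni-NTA purified. Spectra 350–700 nm recorded after serial 5 μl additions of 100 μM 4-CPI or bifonazole. Ks came from a tight-binding equation fit, and the 4-CPI/bifonazole Ks ratio was calculated.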

P450 2B4 H172A [5] = molecular target: T1, P450 2B4 H172A; format: biochemical, rabbit (Oryctolagus cuniculus)
P450 2B4 H172Q = molecular target: T4, P450 2B4 H172Q (Oryctolagus cuniculus, UniProt P00178, H172Q); format: biochemical, rabbit (Oryctolagus cuniculus)
T4 sequence (P00178 with tags, fused parts or gaps H172Q limits assumed): T1 sequence (P00178 with tags, fused parts or gaps H172A limits assumed) with A153Q

P450 2B4 L437A [6] = molecular target: T2, P450 2B4 L437A; format: biochemical, rabbit (Oryctolagus cuniculus)
P450 2B4 E474D [7] = molecular target: T3, P450 2B4 E474D; format: biochemical, rabbit (Oryctolagus cuniculus)

IC50 (P450 2B4 H172A [1]): 0.31 µM | Ratio 4-CPI IC50/Bifonazole IC50 (P450 2B4 H172A [1]; 2B4 H172A, 50 μM 7-EFC as substrate): 0.53 | IC50 (P450 2B4 L437A [2]): 0.97 µM | Ratio 4-CPI IC50/Bifonazole IC50 (P450 2B4 L437A [2]; 2B4 L437A, 50 μM 7-EFC as substrate): 3.88 | IC50 (P450 2B4 E474D [3]): 0.24 µM | Ratio 4-CPI IC50/Bifonazole IC50 (P450 2B4 E474D [3]; 2B4 E474D, 50 μM 7-EFC as substrate): 0.39 | Ks (spectral dissociation constant) higher than wild type (P450 2B4 L437A [4]): ~ 50 times | change in the ratio of 4-CPI Ks to bifonazole Ks (P450 2B4 L437A [4]): greater than 9 fold
Compound: Clc1ccc(-c2c[nH]cn2)cc1 [4-CPI, 4-(4-chlorophenyl)imidazole]

decrease (change) in kcat versus wild type (P450 2B4 H172A [5]): ~ 19 fold | kcat (P450 2B4 H172A [5]): 0.0067 ± 0.0017 s⁻¹ | kcat/S50 (P450 2B4 H172A [5]): 0.08 | S50 (P450 2B4 H172A [5]; Hill equation): 5.0 ± 0.8 µM | decrease (change) in kcat versus wild type (P450 2B4 H172Q): ~ 15 fold | kcat (P450 2B4 H172Q): 0.0083 ± 0.0017 s⁻¹ | kcat/S50 (P450 2B4 H172Q): 0.06 | S50 (P450 2B4 H172Q; Hill equation): 8.2 ± 1.0 µM | kcat (P450 2B4 L437A [6]): 0 s⁻¹ | kcat/S50 (P450 2B4 L437A [6]): 0 | decrease (change) in kcat versus wild type (P450 2B4 E474D [7]): ~ 2.5 fold | kcat (P450 2B4 E474D [7]): 0.0517 ± 0.0033 s⁻¹ | kcat/S50 (P450 2B4 E474D [7]): 0.5 | S50 (P450 2B4 E474D [7]; Hill equation): 6.2 ± 0.7 µM
Compound: O=c1ccc2nc3ccc(OCc4ccccc4)cc3oc-2c1 [7-BR, 7-benzyloxyresorufin]
substrate turnover (activity) (P450 2B4 L437A [6]): did not turn over; also recorded: no activity
